Values after ≈ are worked out from the molar mass of the structure shown.
Key:
Type in all cases: functional
[1] = system: Candida albicans; test: Antifungal activity against Candida albicans after 2 to 7 days by serial plate dilution method
Outline: (§1)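 Compounds dissolved as DMSO stocks and serially diluted in RPMI 1640 buffered with MOPS, giving final concentrations of 128–0.25. Individual fungal inoculum added to each well. Incubated in triplicate at 37 °C for 2–7 days. MIC read as the lowest concentration with no visible growth. Amphotericin B and fluconazole served as positive controls.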

[2] = system: Cryptococcus neoformans; test: Antifungal activity against Cryptococcus neoformans after 2 to 7 days by serial plate dilution method; outline: as §1
[3] = system: Mucor racemosus; test: Antifungal activity against Mucor racemosus after 2 to 7 days by serial plate dilution method
[4] = system: Nannizzia gypsea; test: Antifungal activity against Microsporum gypseum after 2 to 7 days by serial plate dilution method; outline: as §1
[5] = system: Epidermophyton floccosum; test: Antifungal activity against Epidermophyton floccosum after 2 to 7 days by serial plate dilution method; outline: as §1

SMILES	MIC [1]	MIC [2]	MIC [3]	MIC [4]	MIC [5]
O=C1CC(c2c[nH]c3ccccc23)Sc2ccc(F)cc21 (stereo not given)	128 µg/mL (≈ 430 µM)	64 µg/mL (≈ 215 µM)	32 µg/mL (≈ 108 µM)	32 µg/mL (≈ 108 µM)	32 µg/mL (≈ 108 µM)
Cc1ccc2c(c1)C(=O)CC(c1c[nH]c3ccccc13)S2 (stereo not given)	128 µg/mL (≈ 436 µM)	32 µg/mL (≈ 109 µM)	128 µg/mL (≈ 436 µM)	> 128 µg/mL	> 128 µg/mL
O=C1CC(c2c[nH]c3ccccc23)Sc2ccc(Cl)cc21 (stereo not given)	64 µg/mL (≈ 204 µM)	32 µg/mL (≈ 102 µM)	64 µg/mL (≈ 204 µM)	64 µg/mL (≈ 204 µM)	32 µg/mL (≈ 102 µM)
O=C1CC(c2c[nH]c3ccc(Cl)cc23)Sc2ccc(Cl)cc21 (stereo not given)	64 µg/mL (≈ 184 µM)	4 µg/mL (≈ 11.5 µM)	8 µg/mL (≈ 23 µM)	16 µg/mL (≈ 45.9 µM)	8 µg/mL (≈ 23 µM)
Cn1cc(C2CC(=O)c3cc(Cl)ccc3S2)c2ccccc21 (stereo not given)	64 µg/mL (≈ 195 µM)	128 µg/mL (≈ 390 µM)	32 µg/mL (≈ 97.6 µM)	128 µg/mL (≈ 390 µM)	128 µg/mL (≈ 390 µM)
O=C1CC(c2c[nH]c3ccccc23)Sc2c(F)cccc21 (stereo not given)	32 µg/mL (≈ 108 µM)	16 µg/mL (≈ 53.8 µM)	32 µg/mL (≈ 108 µM)	8 µg/mL (≈ 26.9 µM)	8 µg/mL (≈ 26.9 µM)
O=C1CC(c2c[nH]c3ccc(Cl)cc23)Sc2c(F)cccc21 (stereo not given)	32 µg/mL (≈ 96.4 µM)	4 µg/mL (≈ 12.1 µM)	8 µg/mL (≈ 24.1 µM)	8 µg/mL (≈ 24.1 µM)	4 µg/mL (≈ 12.1 µM)
O=C1CC(c2c[nH]c3ccc(O)cc23)Sc2c(F)cccc21 (stereo not given)	16 µg/mL (≈ 51.1 µM)	8 µg/mL (≈ 25.5 µM)	16 µg/mL (≈ 51.1 µM)	16 µg/mL (≈ 51.1 µM)	4 µg/mL (≈ 12.8 µM)
Cc1cccc2c1SC(c1c[nH]c3ccccc13)CC2=O (stereo not given)	64 µg/mL (≈ 218 µM)	64 µg/mL (≈ 218 µM)	64 µg/mL (≈ 218 µM)	64 µg/mL (≈ 218 µM)	128 µg/mL (≈ 436 µM)
Cc1cccc2c1SC(c1cn(C)c3ccccc13)CC2=O (stereo not given)	128 µg/mL (≈ 416 µM)	32 µg/mL (≈ 104 µM)	64 µg/mL (≈ 208 µM)	32 µg/mL (≈ 104 µM)	64 µg/mL (≈ 208 µM)
Cn1cc(C2CC(=O)c3cccc(Cl)c3S2)c2ccccc21 (stereo not given)	32 µg/mL (≈ 97.6 µM)	64 µg/mL (≈ 195 µM)	32 µg/mL (≈ 97.6 µM)	32 µg/mL (≈ 97.6 µM)	32 µg/mL (≈ 97.6 µM)
Cc1cc2c(cc1F)SC(c1c[nH]c3ccccc13)CC2=O (stereo not given)	> 128 µg/mL	64 µg/mL (≈ 206 µM)	128 µg/mL (≈ 411 µM)	64 µg/mL (≈ 206 µM)	64 µg/mL (≈ 206 µM)
Cc1cc(C)c2c(c1)C(=O)CC(c1c[nH]c3ccccc13)S2 (stereo not given)	64 µg/mL (≈ 208 µM)	32 µg/mL (≈ 104 µM)	128 µg/mL (≈ 416 µM)	64 µg/mL (≈ 208 µM)	128 µg/mL (≈ 416 µM)
Cc1cc(C)c2c(c1)C(=O)CC(c1c[nH]c3ccc(Cl)cc13)S2 (stereo not given)	32 µg/mL (≈ 93.6 µM)	16 µg/mL (≈ 46.8 µM)	32 µg/mL (≈ 93.6 µM)	16 µg/mL (≈ 46.8 µM)	16 µg/mL (≈ 46.8 µM)
Cc1cc(C)c2c(c1)C(=O)CC(c1c[nH]c3ccc(O)cc13)S2 (stereo not given)	64 µg/mL (≈ 198 µM)	16 µg/mL (≈ 49.5 µM)	32 µg/mL (≈ 98.9 µM)	16 µg/mL (≈ 49.5 µM)	16 µg/mL (≈ 49.5 µM)
C[C@@H]1[C@H](O)[C@@H](C)/C=C/C=C/C=C/C=C/C=C/C=C/C=C/[C@H](O[C@@H]2O[C@H](C)[C@@H](O)[C@H](N)[C@@H]2O)C[C@@H]2O[C@](O)(C[C@@H](O)C[C@@H](O)[C@H](O)CC[C@@H](O)C[C@@H](O)CC(=O)O[C@H]1C)C[C@H](O)[C@H]2C(=O)O [AMPHOTERICIN B]	2 µg/mL (≈ 2.16 µM)	4 µg/mL (≈ 4.33 µM)	4 µg/mL (≈ 4.33 µM)	2 µg/mL (≈ 2.16 µM)	2 µg/mL (≈ 2.16 µM)
OC(Cn1cncn1)(Cn1cncn1)c1ccc(F)cc1F [FLUCONAZOLE]	32 µg/mL (≈ 104 µM)	8 µg/mL (≈ 26.1 µM)	32 µg/mL (≈ 104 µM)	64 µg/mL (≈ 209 µM)	32 µg/mL (≈ 104 µM)
